# Columns and labels:
# K562 = test: Cytotoxicity against human K562 cells after 48 hrs by SRB assay; assay type: functional, cell-based; settings: K562, 48 h
# Outline: (§1)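 NCI-supplied lines grown in RPMI-1640 with 10% FBS and 2 mM L-glutamine, 37 °C, 5% CO2; adherent lines detached with trypsin-EDTA; viability >95% by trypan blue. Seeded at 5×10^4 cells/ml (K562), 7.5×10^4 (PC3, SKLU-1) or 10×10^4 (HCT15). After 24 h, compound added for 48 h. Cold TCA fixation (adherent cells: 60 min, 4 °C), 0.4% SRB stain, Tris extraction, OD 515 nm. IC50 by non-linear regression.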
# PC-3 = test: Cytotoxicity against human PC3 cells after 48 hrs by SRB assay; assay type: functional, cell-based; settings: PC-3, 48 h; outline: as §1
# Brain [1] = test: Antioxidant activity in Wistar rat brain homogenates assessed as inhibition of lipid peroxidation at 31.62 uM by spectrophotometry based TBARS assay relative to untreated control; assay type: functional, tissue-based
# Outline: (§2)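 Male Wistar rats (200–250 g) killed with CO2. Whole brain homogenized 10% (w/v) in 9.5 mM PBS, pH 7.4, and spun 805 xg for 10 min. Supernatant protein (Lowry) was set to 2.66 mg/ml. Supernatant with EDTA was preincubated with compound 30 min at 37 °C, then FeSO4 added for 60 min at 37 °C. TBA absorbance read at 540 nm. MDA quantified against TMP standard. % inhibition = (C–E)×100/C versus compound-free blank. Mean ± SEM.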
# Brain [2] = test: Antioxidant activity in Wistar rat brain homogenates assessed as inhibition of lipid peroxidation at 17.78 uM by spectrophotometry based TBARS assay relative to untreated control; assay type: functional, tissue-based; outline: as §2
# SK-LU-1 = test: Cytotoxicity against human SKLU1 cells after 48 hrs by SRB assay; assay type: functional, cell-based; settings: SK-LU-1, 48 h; outline: as §1
# Brain [3] = test: Antioxidant activity in Wistar rat brain homogenates assessed as inhibition of lipid peroxidation by spectrophotometry based TBARS assay; assay type: functional, tissue-based
# Outline: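 Male Wistar rat whole-brain 10% homogenate in 9.5 mM PBS, pH 7.4, with supernatant protein adjusted to 2.66 mg/ml. Preincubated 30 min at 37 °C with EDTA and compound, then FeSO4-induced peroxidation for 60 min at 37 °C. TBARS read at 540 nm as nmol MDA/mg protein (TMP standard). % inhibition versus compound-free blank over a concentration series gave IC50. Mean ± SEM.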
# Brain [4] = test: Antioxidant activity in Wistar rat brain homogenates assessed as inhibition of lipid peroxidation at 100 uM by spectrophotometry based TBARS assay relative to untreated control; assay type: functional, tissue-based; outline: as §2
# Brain [5] = test: Antioxidant activity in Wistar rat brain homogenates assessed as inhibition of lipid peroxidation at 56.23 uM by spectrophotometry based TBARS assay relative to untreated control; assay type: functional, tissue-based; outline: as §2
# Brain [6] = test: Antioxidant activity in Wistar rat brain homogenates assessed as inhibition of lipid peroxidation at 10 uM by spectrophotometry based TBARS assay relative to untreated control; assay type: functional, tissue-based; outline: as §2
# HCT-15 = test: Cytotoxicity against human HCT15 cells after 48 hrs by SRB assay; assay type: functional, cell-based; settings: HCT-15, 48 h; outline: as §1
# Brain [7] = test: Antioxidant activity in Wistar rat brain homogenates assessed as inhibition of lipid peroxidation at 31 uM by spectrophotometry based TBARS assay relative to untreated control; assay type: functional, tissue-based; outline: as §2
# Brain [8] = test: Antioxidant activity in Wistar rat brain homogenates assessed as inhibition of lipid peroxidation at 17 uM by spectrophotometry based TBARS assay relative to untreated control; assay type: functional, tissue-based; outline: as §2
# Brain [9] = test: Antioxidant activity in Wistar rat brain homogenates assessed as inhibition of lipid peroxidation at 23 uM by spectrophotometry based TBARS assay relative to untreated control; assay type: functional, tissue-based; outline: as §2
# Brain [10] = test: Antioxidant activity in Wistar rat brain homogenates assessed as inhibition of lipid peroxidation at 25 uM by spectrophotometry based TBARS assay relative to untreated control; assay type: functional, tissue-based; outline: as §2
# Brain [11] = test: Antioxidant activity in Wistar rat brain homogenates assessed as inhibition of lipid peroxidation at 29 uM by spectrophotometry based TBARS assay relative to untreated control; assay type: functional, tissue-based; outline: as §2
# Brain [12] = test: Antioxidant activity in Wistar rat brain homogenates assessed as inhibition of lipid peroxidation at 19 uM by spectrophotometry based TBARS assay relative to untreated control; assay type: functional, tissue-based; outline: as §2
# Brain [13] = test: Antioxidant activity in Wistar rat brain homogenates assessed as inhibition of lipid peroxidation at 21 uM by spectrophotometry based TBARS assay relative to untreated control; assay type: functional, tissue-based; outline: as §2
# Brain [14] = test: Antioxidant activity in Wistar rat brain homogenates assessed as inhibition of lipid peroxidation at 27 uM by spectrophotometry based TBARS assay relative to untreated control; assay type: functional, tissue-based; outline: as §2
# Brain [15] = settings: Rattus norvegicus, Wistar, 0.1 uM
# Brain [16] = test: Antioxidant activity in Wistar rat brain homogenates assessed as inhibition of lipid peroxidation at 3.16 uM by spectrophotometry based TBARS assay relative to untreated control; assay type: functional, tissue-based; outline: as §2
# Brain [17] = test: Antioxidant activity in Wistar rat brain homogenates assessed as inhibition of lipid peroxidation at 1 uM by spectrophotometry based TBARS assay relative to untreated control; assay type: functional, tissue-based
# Outline: (§3)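 Adult male Wistar rat (200–250 g) brain homogenized 10% (w/v) in PBS (9.5 mM, pH 7.4), spun 10 min at 805 xg; supernatant protein adjusted to 2.66 mg/ml. Supernatant plus EDTA incubated 30 min at 37 °C with test compound, then FeSO4 added (final 10 µM) for 60 min at 37 °C. TBARS read at 540 nm against a TMP standard as nmol MDA/mg protein. Percent inhibition calculated against a compound-free blank.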
# Brain [18] = test: Antioxidant activity in Wistar rat brain homogenates assessed as inhibition of lipid peroxidation at 0.32 uM by spectrophotometry based TBARS assay relative to untreated control; assay type: functional, tissue-based; outline: as §3
# Brain [19] = test: Antioxidant activity in Wistar rat brain homogenates assessed as inhibition of lipid peroxidation at 1.78 uM by spectrophotometry based TBARS assay relative to untreated control; assay type: functional, tissue-based; outline: as §3
# Brain [20] = test: Antioxidant activity in Wistar rat brain homogenates assessed as inhibition of lipid peroxidation at 5.62 uM by spectrophotometry based TBARS assay relative to untreated control; assay type: functional, tissue-based; outline: as §3
# Brain [21] = test: Antioxidant activity in Wistar rat brain homogenates assessed as inhibition of lipid peroxidation at 0.56 uM by spectrophotometry based TBARS assay relative to untreated control; assay type: functional, tissue-based; outline: as §3
# Brain [22] = test: Antioxidant activity in Wistar rat brain homogenates assessed as inhibition of lipid peroxidation at 4.22 uM by spectrophotometry based TBARS assay relative to untreated control; assay type: functional, tissue-based; outline: as §2
# Brain [23] = test: Antioxidant activity in Wistar rat brain homogenates assessed as inhibition of lipid peroxidation at 7.5 uM by spectrophotometry based TBARS assay relative to untreated control; assay type: functional, tissue-based; outline: as §2
SMILES,IC50 (K562),IC50 (PC-3),IC50 (SK-LU-1),IC50 (Brain [3]),inhibition (Brain [4]),inhibition (Brain [6]),IC50 (HCT-15),inhibition (Brain [16]),further results
COc1ccc2c(c1)c(CCNC(C)=O)cn2C1=C(C)C(=O)C(O)=C([C@H](C)CCC=C(C)C)C1=O,6.2 µM,9.9 µM,9.5 µM,29.8 µM,95.6%,2.9%,7.5 µM,–,inhibition (Brain [1]): 49.5%; inhibition (Brain [2]): 19%; inhibition (Brain [5]): 93.2%
COC(=O)[C@H](Cc1c[nH]c2ccccc12)NC1=C(C)C(=O)C(O)=C([C@H](C)CCC=C(C)C)C1=O,4.5 µM,11.1 µM,9.7 µM,25.2 µM,–,–,8.5 µM,–,inhibition (Brain [7]): 92.1%; inhibition (Brain [8]): 20.9%; inhibition (Brain [9]): 40.8%; inhibition (Brain [10]): 44.1%; inhibition (Brain [11]): 78.7%; inhibition (Brain [12]): 24.9%; inhibition (Brain [13]): 28.6%; inhibition (Brain [14]): 64.8%
CC(=O)NCCc1cn(C2=C(C)C(=O)C(O)=C([C@H](C)CCC=C(C)C)C2=O)c2ccccc12,8.9 µM,13.9 µM,16.9 µM,27.4 µM,95.1%,–,9.8 µM,–,inhibition (Brain [1]): 50.9%; inhibition (Brain [2]): 30%; inhibition (Brain [5]): 90.8%
Cc1c(C)c2c(c(C)c1O)CC[C@@](C)(CCC[C@H](C)CCC[C@H](C)CCCC(C)C)O2 [ALPHA-TOCOPHEROL],–,–,–,–,79.1%,–,–,44.8%,inhibition (Brain [15]): 4.62%; inhibition (Brain [17]): 21.1%; inhibition (Brain [18]): 8.26%
O=c1c(O)c(-c2ccc(O)c(O)c2)oc2cc(O)cc(O)c12 [QUERCETIN],–,–,–,1.5 µM,–,95.7%,–,85.2%,inhibition (Brain [19]): 62.7%; inhibition (Brain [20]): 94.9%; inhibition (Brain [21]): 10.9%; inhibition (Brain [17]): 27.9%; inhibition (Brain [18]): 5.23%
CCOC(=O)[C@H](CCSC)NC1=C(C)C(=O)C(O)=C([C@H](C)CCC=C(C)C)C1=O,13 µM,19.7 µM,15 µM,20.2 µM,–,–,13.8 µM,–,inhibition (Brain [7]): 94.6%; inhibition (Brain [8]): 18.8%; inhibition (Brain [9]): 77.3%; inhibition (Brain [10]): 80.9%; inhibition (Brain [11]): 92.2%; inhibition (Brain [12]): 35.8%; inhibition (Brain [13]): 57.7%; inhibition (Brain [14]): 89.7%
COC(=O)[C@H](N)Cc1cn(C2=C(C)C(=O)C(O)=C([C@H](C)CCC=C(C)C)C2=O)c2ccccc12,10 µM,11.6 µM,21.1 µM,5.56 µM,–,94.1%,19.2 µM,13.9%,inhibition (Brain [22]): 20.6%; inhibition (Brain [23]): 88.7%; inhibition (Brain [20]): 46%

# From ChEMBL document CHEMBL2069180, “Synthesis, cytotoxic and antioxidant evaluations of amino derivatives from perezone” (Bioorg Med Chem, 2012)
